Assay results as given in ChEMBL document CHEMBL4725468, “Identification of 3,5-Dimethylisoxazole Derivatives as BRD4 Inhibitors for the Treatment of Colorectal Cancer” (ACS Med Chem Lett, 2020).
Activity calls are given as the source filed them. No cut-off for these calls is given here.

Experiments:
[1] = target: Bromodomain-containing protein 4 (Homo sapiens, UniProt O60885); experiment: Inhibition of BRD4 bromodomain1 (unknown origin) using peptide histone H4 (SGRGACKGGACKGLGAC-KGGAACKRHGSGSK-biotin) as substrate incubated for 15 mins followed by substrate addition measured after 1 hr by alphascreen assay
BXPC-3 = experiment: Antiproliferation activity against human BxPC3 cells assessed as reduction in cell viability at 2.5 uM incubated for 48 hrs by MTT assay relative to control; format: functional
In short: (§1)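 Single-concentration screen at 2.5 μM against BxPc3 and Mia-capa2 pancreatic cancer cells. Read-out is percent growth inhibition.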

HCT-116 [2] = experiment: Antiproliferation activity against human HCT116 cells assessed as reduction in cell viability at 2 uM incubated for 48 hrs by MTT assay relative to control; format: functional
In short: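 HCT116 colon cancer cells screened at a single 2.0 μM concentration. Read-out is percent growth inhibition.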

MIA PaCa-2 = experiment: Antiproliferation activity against human MIAPaCa2 cells assessed as reduction in cell viability at 2.5 uM incubated for 48 hrs by MTT assay relative to control; format: functional; in short: as §1
HCT-116 [3] = experiment: Antiproliferation activity against human HCT116 cells assessed as reduction in cell viability incubated for 48 hrs by MTT assay; format: functional, cell-based; conditions: HCT-116, 48 h
In short: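 HCT116 cells treated across a concentration gradient. IC50 was taken from dose–response curves, reported as mean ± SD of at least three independent experiments.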

CT26 [4] = experiment: Anticancer activity against […] xenografted in C57BL/6 mouse assessed as cell morphological changes measured at 20 mg/kg, iv administered for 14 days by hematoxylin staining based immunohistochemical analysis; format: functional, organism-based; conditions: time 14.0 day
HCT-116 [5] = experiment: Induction of apoptosis in human HCT116 cells assessed as decrease in Bcl2 protein expression level at 1 uM incubated for 48 hrs by western blot analysis; format: functional, cell-based
In short: (§2)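 HCT116 cells treated at 1 μM for 48 h. Bcl-2, HEXIM1, BRD4 and c-Myc protein levels were measured by western blot.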

HCT-116 [6] = experiment: Induction of apoptosis in human HCT116 cells assessed as downregulation of c-myc protein expression at 1 uM incubated for 48 hrs by western blot analysis; format: functional, cell-based; in short: as §2
CT26 [7] = experiment: Anticancer activity against mouse CT26 cells xenografted in C57BL/6 mouse assessed as decrease in c-myc expression at 20 mg/kg, ip administered for 14 days by hematoxylin staining based immunohistochemical analysis; conditions: time 14.0 day
HCT-116 [8] = experiment: Induction of apoptosis in human HCT116 cells assessed as upregulation of HEXIM1 protein expression at 1 uM incubated for 48 hrs by western blot analysis; format: functional, cell-based; in short: as §2
CT26 [9] = experiment: Antitumor activity against […] xenografted in C57BL/6 mouse assessed as tumor suppression at 13.6 mg/kg, iv administered for 14 days and measured every two days relative to control; format: functional; conditions: C57BL/6, CT26, iv, 336 h, time 14 day, read-out: GI
[10] = Toxicity in C57BL/6 mouse xenografted with mouse CT26 cells assessed as body weight at 20 mg/kg, ip administered for 14 days and measured every two days; conditions: in vivo, 336 h
CT26 [11] = experiment: Anticancer activity against mouse CT26 cells xenografted in C57BL/6 mouse assessed as decrease in […] expression at 20 mg/kg, ip administered for 14 days by hematoxylin staining based immunohistochemical analysis; conditions: time 14.0 day
HCT-116 [12] = experiment: Antiproliferation activity against human HCT116 cells assessed as reduction in cell viability for 12 days by crystal violet staining based plate clone-forming analysis; format: functional; conditions: dose microM 0.008-0.165, time 12.0 day
In short: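 Plate colony-formation assay in HCT116 cells with 12 days of compound exposure at several concentrations.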

CT26 [13] = experiment: Antitumor activity against mouse CT26 cells xenografted in C57BL/6 mouse assessed as tumor suppression at 20 mg/kg, ip administered for 14 days and measured every two days relative to control; conditions: C57BL/6, CT26, ip, 336 h, read-out: GI
HCT-116 [14] = experiment: Induction of apoptosis in human HCT116 cells assessed as activation of downstream effector Caspase 3 at 1 uM incubated for 48 hrs by western blot analysis; format: functional, cell-based
HCT-116 [15] = experiment: Induction of apoptosis in human HCT116 cells assessed as upregulation of BRD4 expression at 1 uM incubated for 48 hrs by western blot analysis; format: functional, cell-based; in short: as §2
CT26 [16] = experiment: Antitumor activity against […] xenografted in C57BL/6 mouse assessed as tumor suppression at 5 mg/kg, iv administered for 14 days and measured every two days relative to control; format: functional; conditions: C57BL/6, CT26, iv, 336 h, time 14 day, read-out: GI
CT26 [17] = experiment: Anticancer activity against mouse CT26 cells xenografted in C57BL/6 mouse assessed as upregulation in HEXIM1 expression at 20 mg/kg, ip administered for 14 days by hematoxylin staining based immunohistochemical analysis; conditions: time 14.0 day
HCT-116 [18] = experiment: Induction of cell cycle arrest in human HCT116 cells assessed as accumulation at G0/G1 phase at 0.16 uM incubated for 48 hrs by flow cytometry; format: functional, cell-based
In short: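 HCT116 cells exposed to 0.16 μM for 48 h. Cell cycle phase distribution was measured, including the G0/G1 fraction.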

CT26 [19] = experiment: Antitumor activity against […] xenografted in C57BL/6 mouse assessed as tumor suppression at 10 mg/kg, iv administered for 14 days and measured every two days relative to control; format: functional; conditions: C57BL/6, CT26, iv, 336 h, time 14 day, read-out: GI

SMILES | IC50 [1] | Activity (BXPC-3) | Activity (HCT-116 [2]) | Activity (MIA PaCa-2) | IC50 (HCT-116 [3]) | other results
Cc1noc(C)c1-c1ccc2c(c1)C(c1ccccc1)N(Cc1cn(CCOCCOCCn3cc(CN4C(=O)Nc5ccc(-c6c(C)noc6C)cc5C4c4ccccc4)nn3)nn1)C(=O)N2 (stereo not drawn) | < 0.0021 µM | 21.8% | 60.5% | 63.2% |  | 
Cc1noc(C)c1-c1ccc2c(c1)C(c1ccccc1)N(Cc1cn(CCOCCOCCOCCn3cc(CN4C(=O)Nc5ccc(-c6c(C)noc6C)cc5C4c4ccccc4)nn3)nn1)C(=O)N2 (stereo not drawn) | < 0.0021 µM | 42.2% | 60.4% | 66.4% |  | 
Cc1noc(C)c1-c1ccc2c(c1)C(c1ccccc1)N(Cc1cn(CCCCCCn3cc(CN4C(=O)Nc5ccc(-c6c(C)noc6C)cc5C4c4ccccc4)nn3)nn1)C(=O)N2 (stereo not drawn) | < 0.0021 µM | 37.1% | 60.1% | 57.2% |  | 
Cc1noc(C)c1-c1ccc2c(c1)C(c1ccccc1)N(CCCCCCN1C(=O)N(C)c3ccc(-c4c(C)noc4C)cc3C1c1ccccc1)C(=O)N2C (stereo not drawn) | 0.042 µM | 44% | 59.7% | 70.9% | 1.1 µM | 
Cc1noc(C)c1-c1ccc2c(c1)C(c1ccccc1)N(Cc1cn(CCn3cc(CN4C(=O)Nc5ccc(-c6c(C)noc6C)cc5C4c4ccccc4)nn3)nn1)C(=O)N2 (stereo not drawn) | < 0.0021 µM | 53% | 60.3% | 62.2% |  | 
Cc1sc2c(c1C)C(c1ccc(Cl)cc1)=N[C@@H](CC(=O)OC(C)(C)C)c1nnc(C)n1-2 |  | 9.1% | 23.2% | 56.2% | 4.21 µM | 
Cc1noc(C)c1-c1ccc2c(c1)C(c1ccccc1)N(Cc1cn(CCOCCn3cc(CN4C(=O)Nc5ccc(-c6c(C)noc6C)cc5C4c4ccccc4)nn3)nn1)C(=O)N2 (stereo not drawn) | < 0.0021 µM | 52.1% | 55.6% | 54.4% |  | 
Cc1noc(C)c1-c1ccc2c(c1)C(c1ccccc1)N(Cc1cn(CCOCCn3cc(CN4C(=O)N(C)c5ccc(-c6c(C)noc6C)cc5C4c4ccccc4)nn3)nn1)C(=O)N2C (stereo not drawn) | 0.0042 µM | 23.2% | 49.6% | 64% |  | 
Cc1noc(C)c1-c1ccc2c(c1)C(c1ccccc1)N(CCCCCN1C(=O)N(C)c3ccc(-c4c(C)noc4C)cc3C1c1ccccc1)C(=O)N2C (stereo not drawn) | 0.056 µM | 27.9% | 52% | 71.3% |  | 
CCS(=O)(=O)Nc1ccc(Oc2ccc(F)cc2F)c(-c2cn(C)c(=O)c3[nH]ccc23)c1 [MIVEBRESIB] | 0.0025 µM | 36.8% | 69.5% | 64.3% | 0.55 µM | 
Cc1noc(C)c1-c1ccc2c(c1)C(c1ccccc1)N(CCOCCOCCN1C(=O)N(C)c3ccc(-c4c(C)noc4C)cc3C1c1ccccc1)C(=O)N2C (stereo not drawn) | 0.031 µM | 7.1% | 43.4% | 67.3% |  | 
Cc1noc(C)c1-c1ccc2c(c1)C(c1ccccc1)N(Cc1cn(CCOCCOCCOCCn3cc(CN4C(=O)N(C)c5ccc(-c6c(C)noc6C)cc5C4c4ccccc4)nn3)nn1)C(=O)N2C (stereo not drawn) | 0.0077 µM | 61.3% | 83.6% | 68.4% | 0.162 µM | Activity (CT26 [4]): Active; Activity (HCT-116 [5]): Active; Activity (HCT-116 [6]): Active; Activity (CT26 [7]): Active; Activity (HCT-116 [8]): Active; inhibition in vivo at 13.6 mg/kg (CT26 [9]): 11.5%; Activity [10]: Non-Toxic; Activity (CT26 [11]): Active; inhibition (HCT-116 [12]): Dose-dependent effect; inhibition in vivo at 20 mg/kg (CT26 [13]): 56.1%; Activity (HCT-116 [14]): Active; Activity (HCT-116 [15]): Active; inhibition in vivo at 5 mg/kg (CT26 [16]): 68%; Activity (CT26 [17]): Active; Activity (HCT-116 [18]): Active; inhibition in vivo at 10 mg/kg (CT26 [19]): 33.8%
Cc1noc(C)c1-c1ccc2c(c1)C(c1ccccc1)N(CCCCCCCCCCN1C(=O)N(C)c3ccc(-c4c(C)noc4C)cc3C1c1ccccc1)C(=O)N2C (stereo not drawn) |  | 45.2% | 48.8% | 65.2% |  | 
Cc1noc(C)c1-c1ccc2c(c1)C(c1ccccc1)NC(=O)N2C (stereo not drawn) | 0.032 µM | 11.2% | 14% | 59.1% | 3.34 µM | Activity (HCT-116 [5]): Active; Activity (HCT-116 [6]): Active; inhibition (HCT-116 [12]): Active; inhibition in vivo at 20 mg/kg (CT26 [13]): 11.5%; Activity (HCT-116 [18]): Active
Cc1noc(C)c1-c1ccc2c(c1)C(c1ccccc1)N(CCCCN1C(=O)N(C)c3ccc(-c4c(C)noc4C)cc3C1c1ccccc1)C(=O)N2C (stereo not drawn) | 0.013 µM | 46.4% | 59.3% | 68.2% |  | 
Cc1noc(C)c1-c1ccc2c(c1)C(c1ccccc1)N(CCOCCOCCOCCN1C(=O)N(C)c3ccc(-c4c(C)noc4C)cc3C1c1ccccc1)C(=O)N2C (stereo not drawn) | 0.019 µM | 42.1% | 35.3% | 73.4% |  | 
